Measured values collected from several papers.
Protocols differ between the studies behind these lines.
Target: Serine/threonine-protein kinase MARK2 (MARK2, Homo sapiens, UniProt Q7KZI7)

CN(C(=O)c1ccccc1)c1cc(N(C)c2ccc3c(c2)CCc2ccc(C(=O)NCCN4CCOCC4)cc2C3=O)ccc1F
remaining binding (cell-free assay; competition with immobilised ligand; 1 µM): 78%

Cc1nn(CC(F)(F)F)cc1Nc1nccc(NCCCNC(=O)C2CCC2)n1
remaining activity (enzyme activity; inhibitor; radiometric; 1 µM): 103%

CC(=O)N1CCC(c2ccc(C(=O)NC3=NCCN3)cc2C(F)(F)F)CC1
remaining binding (cell-free assay; competition with immobilised ligand; 1 µM): 100%

C[C@@H]1CCN(C(=O)CC#N)C[C@@H]1N(C)c1ncnc2[nH]ccc12
remaining signal (cell-free assay; inhibitor; 0.5 µM): 91.8%

O=C(Nc1cccnn1)N1CC(C/C=C/c2cncc(Oc3ccc(C(F)(F)F)cn3)n2)C1
remaining binding (cell-free assay; competition with immobilised ligand; 1 µM): 80%

NS(=O)(=O)c1ccc(CNc2nc(Nc3cccc(CN4CCOCC4)c3)ncc2Br)cc1
remaining activity (enzyme activity; inhibitor; radiometric; 1 µM): 65%

CCN1CCN(Cc2ccc(NC(=O)c3ccc(C)c(Oc4ccnc5[nH]ccc45)c3)cc2C(F)(F)F)CC1
inhibition (target engagement in cells; inhibitor; chemoproteomics; Huh-7; 1 µM): -10.4%

CC1=C(C#N)C(c2ccc3c(c2)c(NC(=O)c2ccccc2C)nn3C)C(C#N)=C(C)N1
remaining binding (cell-free assay; competition with immobilised ligand; 1 µM): 99%

Cc1ccc(NC(=O)c2ccc(C)c(C(F)(F)F)c2)cc1C#Cc1nn(C2CCC(O)CC2)c2ncnc(N)c12 (stereo not drawn)
remaining signal (cell-free assay; 10 µM): 98%

CNC(=O)c1cc(Oc2ccc(NC(=O)Nc3ccc(Cl)c(C(F)(F)F)c3)cc2)ccn1
inhibition (enzyme activity; inhibitor; 10 µM): 26%

Cc1nn(CC(F)(F)F)cc1Nc1nccc(NCc2ccc(S(N)(=O)=O)cc2)n1
remaining activity (enzyme activity; inhibitor; radiometric; 1 µM): 108%

FC(F)(F)Oc1cccc(-c2cnc3ccc(-c4ccncc4)nn23)c1
activity vs control (enzyme activity; inhibitor; radiometric; 1 µM): 106%

COc1cc2ncnc(Nc3ccc(Oc4ccccc4)cc3C)c2cc1OC
inhibition (enzyme activity; inhibitor; 1 µM): 7%

COc1cc(Nc2cnc(C#N)c(O[C@H](C)CN(C)C)n2)ncc1-c1cnn(C)c1
remaining activity (enzyme activity; inhibitor; radiometric; 10 µM): 57%

O=C(Nc1cccc(Nc2ncc(Br)c(NCCc3cnc[nH]3)n2)c1)N1CCCC1
remaining activity (enzyme activity; inhibitor; radiometric; 1 µM): 5%

CN(C)C1CCN(CC#Cc2nn(C3CCCC3)c3nc(NCc4ccccc4)ncc23)C1 (stereo not drawn)
inhibition (enzyme activity; inhibitor; FRET; 0.1 µM): 4%

O=C(NCCCNc1nc(Nc2cccc(NC(=O)N3CCCC3)c2)ncc1C1CC1)C1CCC1
remaining activity (enzyme activity; inhibitor; radiometric; 1 µM): 6%

Cc1cc(-n2nc(Cc3cc(F)cc(C(F)(F)F)c3)nc2C)ccc1C(N)=O
remaining binding (cell-free assay; competition with immobilised ligand; 1 µM): 89%
